Columns and labels:
[1] = molecular target: T1, 3-hydroxy-3-methylglutaryl-coenzyme A reductase (Rattus norvegicus) (UniProt P51639); experiment: Relative potency to inhibit solubilized, partially purified rat liver HMG-CoA reductase compared with that of compactin.
T1 sequence (whole entry): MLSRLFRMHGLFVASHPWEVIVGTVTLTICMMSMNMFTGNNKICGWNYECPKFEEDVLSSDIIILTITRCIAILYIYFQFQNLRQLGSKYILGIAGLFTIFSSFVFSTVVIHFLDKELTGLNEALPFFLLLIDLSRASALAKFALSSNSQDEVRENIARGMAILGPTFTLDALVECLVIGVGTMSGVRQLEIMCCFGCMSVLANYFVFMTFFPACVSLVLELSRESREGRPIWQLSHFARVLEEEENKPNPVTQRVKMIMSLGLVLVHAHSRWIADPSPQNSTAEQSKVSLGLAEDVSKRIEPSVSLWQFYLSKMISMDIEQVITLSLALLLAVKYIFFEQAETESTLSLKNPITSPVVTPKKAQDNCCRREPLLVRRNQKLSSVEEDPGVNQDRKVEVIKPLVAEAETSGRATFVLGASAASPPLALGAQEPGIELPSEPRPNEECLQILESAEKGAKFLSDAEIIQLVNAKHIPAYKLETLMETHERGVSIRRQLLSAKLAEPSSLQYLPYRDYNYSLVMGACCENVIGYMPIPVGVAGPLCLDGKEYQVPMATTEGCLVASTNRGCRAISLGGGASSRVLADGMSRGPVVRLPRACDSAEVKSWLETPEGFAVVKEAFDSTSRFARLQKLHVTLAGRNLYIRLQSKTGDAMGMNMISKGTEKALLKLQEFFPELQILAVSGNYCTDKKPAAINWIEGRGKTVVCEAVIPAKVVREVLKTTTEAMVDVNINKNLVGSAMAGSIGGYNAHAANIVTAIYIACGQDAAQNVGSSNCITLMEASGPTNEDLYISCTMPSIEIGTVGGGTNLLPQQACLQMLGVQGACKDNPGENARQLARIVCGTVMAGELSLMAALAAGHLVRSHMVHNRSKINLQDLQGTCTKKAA

[2] = molecular target: T2, 3-hydroxy-3-methylglutaryl-coenzyme A reductase (Rattus norvegicus, UniProt P51639); experiment: Inhibition of solubilized, partially purified rat liver HMG-CoA reductase
T2 sequence (P51639 whole entry): T1 sequence (whole entry)
Summary of the method: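 Enzyme solubilized from fresh microsomes and purified through the second ammonium sulfate precipitation. It was diluted in 100 mM phosphate, pH 7.2, to give 50 000–60 000 dpm per 100 μL in control. Assay mix (0.8 mL): phosphate pH 7.2 100 mM, MgCl2 3 mM, NADP 3 mM, glucose 6-phosphate 10 mM, G6PDH 3 units, glutathione 50 mM, [14C]HMG-CoA 0.2 mM. Compounds were added as dihydroxy acid Na salts at multiple concentrations. Incubation ran 40 min at 37 °C, stopped with HCl, then lactonized. [14C]mevalonolactone was separated on Bio-Rex 5 and counted. IC50 came from a least-squares line of % inhibition vs concentration.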

O=C1C[C@H](O)C[C@@H](/C=C/c2ccc(Cl)cc2Cl)O1
Relative potency [1]: 0.08

O=C1C[C@H](O)C[C@@H](CCc2c(Cl)cc(Cl)cc2OCc2ccccc2)O1 (stereo in doubt; 8a(-)) [listing 1 of 2 here]
IC50 [2]: 5200 nM

O=C1C[C@H](O)C[C@@H](/C=C/c2c(Cl)cc(Cl)cc2Oc2ccccc2)O1
IC50 [2]: 1100 nM | Relative potency [1]: 1.4

O=C1C[C@H](O)C[C@@H](/C=C/c2c(Cl)cc(Cl)cc2OCc2cccnc2)O1
IC50 [2]: 3400 nM | Relative potency [1]: 0.6

O=C1C[C@H](O)C[C@@H](/C=C/c2c(Cl)cc(Cl)cc2OCc2cccs2)O1
IC50 [2]: 600 nM | Relative potency [1]: 3

O=C1C[C@H](O)C[C@@H](/C=C/c2ccc(OCc3ccc(F)cc3)c(Cl)c2Cl)O1
IC50 [2]: 17000 nM | Relative potency [1]: 0.12

O=C1C[C@H](O)C[C@@H](/C=C/c2c(Cl)cc(Cl)cc2OCc2ccccc2)O1 (racemic)
IC50 [2]: 430 nM | Relative potency [1]: 3.5

O=C1C[C@H](O)C[C@@H](/C=C/c2c(Cl)cc(Cl)cc2OCCc2ccccc2)O1
IC50 [2]: 480 nM | Relative potency [1]: 5

O=C1C[C@H](O)C[C@@H](/C=C/c2c(Cl)cc(Cl)cc2OCCOc2ccc(Cl)cc2)O1
IC50 [2]: 1000 nM | Relative potency [1]: 3.3

O=C1C[C@H](O)C[C@@H](/C=C/c2c(Cl)cc(Cl)cc2OCc2cccc3ccccc23)O1
IC50 [2]: 4400 nM | Relative potency [1]: 0.4

N#Cc1ccc(COc2cc(Cl)cc(Cl)c2/C=C/[C@@H]2C[C@@H](O)CC(=O)O2)cc1
IC50 [2]: 2000 nM | Relative potency [1]: 1.25

O=C1C[C@H](O)C[C@@H](/C=C/c2ccc(Cl)c(Cl)c2)O1
IC50 [2]: 35000 nM

O=C1C[C@H](O)C[C@@H](/C=C/c2c(Cl)cc(Cl)cc2OCCCc2ccccc2)O1
IC50 [2]: 1450 nM | Relative potency [1]: 1.6

O=C1C[C@H](O)C[C@@H](/C=C/c2c(Cl)cc(Cl)cc2OCCC23CC4CC(CC(C4)C2)C3)O1
IC50 [2]: 3000 nM | Relative potency [1]: 0.7

O=C1C[C@H](O)C[C@@H](/C=C/c2c(Cl)cc(Cl)cc2OC/C=C/c2ccccc2)O1
IC50 [2]: 1900 nM | Relative potency [1]: 1.1

O=C1C[C@H](O)C[C@@H](/C=C/c2c(Cl)cc(Cl)cc2OCc2c(F)c(F)c(F)c(F)c2F)O1
IC50 [2]: 700 nM | Relative potency [1]: 2.3

O=C1C[C@H](O)C[C@@H](/C=C/c2cccc(Cl)c2Cl)O1
IC50 [2]: 64400 nM | Relative potency [1]: 0.017

O=C1C[C@H](O)C[C@@H](/C=C/c2c(Cl)cc(Cl)cc2OCc2ccc[n+]([O-])c2)O1
IC50 [2]: 122000 nM | Relative potency [1]: 0.016

O=C1C[C@H](O)C[C@@H](CCc2c(Cl)cc(Cl)cc2OCc2ccc(F)cc2)O1 (stereo in doubt; 66) [listing 1 of 2 here]
IC50 [2]: 76 nM

C=CCOc1cc(Cl)cc(Cl)c1/C=C/[C@@H]1C[C@@H](O)CC(=O)O1
IC50 [2]: 760 nM | Relative potency [1]: 3.2

O=C1C[C@H](O)C[C@@H](CCc2c(Cl)cc(Cl)cc2OCc2ccc(F)cc2)O1 (stereo in doubt; 66) [listing 2 of 2 here]
Relative potency [1]: 38

O=C1C[C@H](O)C[C@@H](/C=C/c2c(Cl)cc(Cl)cc2OCc2ccncc2)O1
IC50 [2]: 3700 nM | Relative potency [1]: 0.6

O=C1C[C@H](O)C[C@@H](/C=C/c2c(Cl)cccc2Cl)O1
IC50 [2]: 7900 nM | Relative potency [1]: 0.14

O=C1C[C@H](O)C[C@@H](/C=C/c2ccc(-c3ccccc3)cc2)O1
IC50 [2]: 55000 nM

O=C1C[C@H](O)C[C@@H](/C=C/c2ccccc2-c2ccccc2)O1
IC50 [2]: 3000 nM | Relative potency [1]: 0.63

O=C1C[C@H](O)C[C@@H](CCc2c(Cl)cc(Cl)cc2OCc2ccccc2)O1 (stereo in doubt; 8a(+)) [listing 1 of 2 here]
IC50 [2]: 68 nM

COc1ccc(COc2cc(Cl)cc(Cl)c2/C=C/[C@@H]2C[C@@H](O)CC(=O)O2)cc1
IC50 [2]: 2600 nM | Relative potency [1]: 0.8

O=C1C[C@H](O)C[C@@H](/C=C/c2c(Cl)cc(Cl)cc2OCc2ccc(F)cc2)O1
IC50 [2]: 200 nM | Relative potency [1]: 7.5

O=C1C[C@H](O)C[C@@H](/C=C/c2c(Cl)cc(Cl)cc2OCc2ccco2)O1
IC50 [2]: 600 nM | Relative potency [1]: 3

O=C1C[C@H](O)C[C@@H](/C=C/c2c(Cl)cc(Cl)cc2OCc2ccc(F)cc2F)O1
IC50 [2]: 200 nM | Relative potency [1]: 7.5

Cc1cc(OCc2ccccc2)cc(C)c1/C=C/[C@@H]1C[C@@H](O)CC(=O)O1
IC50 [2]: 620 nM | Relative potency [1]: 3.7

O=C1C[C@H](O)C[C@@H](/C=C/c2ccccc2)O1
IC50 [2]: 284000 nM | Relative potency [1]: 0.004

O=C1C[C@H](O)CC(CCc2c(Cl)cc(Cl)cc2OCC2CCCCC2)O1 (some centres not stated)
IC50 [2]: 750 nM | Relative potency [1]: 4.4

O=C1C[C@H](O)C[C@@H](/C=C/c2c(Cl)cc(OCc3ccccc3)cc2Cl)O1
IC50 [2]: 450 nM | Relative potency [1]: 4

O=C1C[C@H](O)C[C@@H](CCc2c(Cl)cc(Cl)cc2OCc2ccc(F)cc2)O1 (stereo in doubt; 66(+)) [listing 1 of 2 here]
Relative potency [1]: 58

O=C1C[C@H](O)C[C@@H](/C=C/c2c(Cl)cc(Cl)cc2OCc2ccc(Cl)cc2)O1
IC50 [2]: 2500 nM | Relative potency [1]: 1.7

COCCOCOc1cc(Cl)cc(Cl)c1/C=C/[C@@H]1C[C@@H](O)CC(=O)O1
IC50 [2]: 11000 nM | Relative potency [1]: 0.4

Cc1ccc(COc2cc(Cl)cc(Cl)c2/C=C/[C@@H]2C[C@@H](O)CC(=O)O2)cc1
IC50 [2]: 4900 nM | Relative potency [1]: 0.3

CSCOc1cc(Cl)cc(Cl)c1/C=C/[C@@H]1C[C@@H](O)CC(=O)O1
IC50 [2]: 760 nM | Relative potency [1]: 2.1

O=C1C[C@H](O)C[C@@H](/C=C/c2ccccc2Cl)O1
IC50 [2]: 7400 nM | Relative potency [1]: 0.15

O=C1C[C@H](O)C[C@@H](CCc2c(Cl)cc(Cl)cc2OCc2ccccc2)O1 (racemic) [listing 1 of 2 here]
Relative potency [1]: 12

O=C1C[C@H](O)C[C@@H](CCc2c(Cl)cc(Cl)cc2OCc2ccccc2)O1 (stereo in doubt; 8a(+)) [listing 2 of 2 here]
Relative potency [1]: 19.1

O=C1C[C@H](O)C[C@@H](CCc2c(Cl)cc(Cl)cc2COc2ccccc2)O1
IC50 [2]: 390 nM | Relative potency [1]: 6

O=C1C[C@H](O)CC(CCc2c(Cl)cc(Cl)cc2OCc2ccccc2F)O1 (some centres not stated)
IC50 [2]: 150 nM | Relative potency [1]: 10

CC(CCOc1cc(Cl)cc(Cl)c1/C=C/[C@@H]1C[C@@H](O)CC(=O)O1)CC(C)(C)C (some centres not stated)
IC50 [2]: 38000 nM | Relative potency [1]: 0.09

O=C1C[C@H](O)CC(CCc2c(Cl)cc(Cl)cc2OCc2ccc(C(F)(F)F)cc2)O1 (some centres not stated)
IC50 [2]: 13000 nM | Relative potency [1]: 0.16

O=C1C[C@H](O)C[C@@H](/C=C/c2c(Cl)cc(Cl)cc2OCc2cccc(F)c2)O1
IC50 [2]: 580 nM | Relative potency [1]: 3.4

CCCCCOc1cc(Cl)cc(Cl)c1/C=C/[C@@H]1C[C@@H](O)CC(=O)O1
IC50 [2]: 1000 nM | Relative potency [1]: 2.4

O=C1C[C@H](O)C[C@@H](CCc2c(Cl)cc(Cl)cc2OCc2ccc(F)cc2)O1 (stereo in doubt; 66(+)) [listing 2 of 2 here]
IC50 [2]: 50 nM

O=C1C[C@H](O)CC(CCc2c(Cl)cc(Cl)cc2Oc2ccccc2)O1 (some centres not stated)
IC50 [2]: 330 nM | Relative potency [1]: 4.5

Cc1ccc(/C=C/[C@@H]2C[C@@H](O)CC(=O)O2)c(C)c1
IC50 [2]: 29900 nM

O=C1C[C@H](O)CC(CCc2c(O)cc(Cl)cc2Cl)O1 (some centres not stated)
IC50 [2]: 7900 nM | Relative potency [1]: 0.2

O=C1C[C@H](O)C[C@@H](/C=C/c2c(Cl)cc(OCc3ccc(F)cc3)cc2Cl)O1
IC50 [2]: 670 nM | Relative potency [1]: 2.7

O=C1C[C@H](O)C[C@@H](/C=C/c2c(Cl)cc(Cl)cc2OCc2cc[n+]([O-])cc2)O1
IC50 [2]: 117000 nM | Relative potency [1]: 0.016

O=C1C[C@H](O)C[C@@H](CCc2c(Cl)cc(Cl)cc2OCc2ccccc2)O1 (stereo in doubt; 8a(-)) [listing 2 of 2 here]
Relative potency [1]: 0.25

O=C1C[C@H](O)C[C@@H](CCc2c(Cl)cc(Cl)cc2OCc2ccccc2)O1 (racemic) [listing 2 of 2 here]
IC50 [2]: 200 nM

O=C1C[C@H](O)C[C@@H](/C=C/c2c(Cl)cc(Cl)cc2OC(c2ccccc2)c2ccccc2)O1
IC50 [2]: 6300 nM | Relative potency [1]: 0.7

CCCCCOc1c(Cl)cc(Cl)cc1/C=C/[C@@H]1C[C@@H](O)CC(=O)O1
IC50 [2]: 13000 nM

O=C1C[C@H](O)C[C@@H](/C=C/c2c(Cl)cc(Cl)cc2OCc2ccccn2)O1
IC50 [2]: 1200 nM | Relative potency [1]: 1.8

O=C1C[C@H](O)C[C@@H](/C=C/c2c(Cl)cc(Cl)cc2OCc2ccccc2F)O1
IC50 [2]: 510 nM | Relative potency [1]: 5.9

O=C1C[C@H](O)CC(CCc2c(Cl)cc(Cl)cc2OCc2cccc(F)c2)O1 (some centres not stated)
IC50 [2]: 210 nM | Relative potency [1]: 8
